Assay results: article PMC7902087 (Bioorganic & medicinal chemistry, 2020)
Like-named read-outs stand apart in the source and are kept apart here.

Assays:
[1] = tested on: Hepatocellular carcinoma (HePG2); assay: In vitro antitumor MTT assay, HePG2; type: cell-based, human
[2] = tested on: Human prostate cancer (PC3); assay: In vitro antitumor MTT assay, PC3; type: cell-based; conditions: read-out: In vitro cytotoxicity IC50 PC3
[3] = tested on: Epitheliod Carcinoma Cervix cancer (Hela); assay: In vitro antitumor MTT assay, Hela; conditions: read-out: In vitro cytotoxicity IC50 Hela
[4] = tested on: Mammary gland Breast cancer (MCF-7); assay: In vitro antitumor MTT assay, MCF-7
[5] = tested on: Human lung fibroblast (WI38) cell line; assay: In vitro cytotoxicity against human normal cells; type: cell-based; conditions: WI-38, read-out: IC50 against WI38 normal cells
MCF-7 cells [6] = assay: Cell cycle arrest analysis; type: cell-based, human
MCF-7 cells [7] = assay: Detection of apoptosis; type: cell-based, human; conditions: MCF-7, 24 h
[8] = tested on: HePG2, MCF-7, Hela and PC3 cell lines; assay: In vitro antitumor MTT assay, range over the four cell lines; type: cell-based; conditions: Homo sapiens, read-out: IC50 range towards the four cell lines
[9] = tested on: Staphylococcus aureus ATCC 29213; assay: Minimal inhibitory concentration, S. aureus; type: cell-based; conditions: broth dilution, 37 °C 18 h
Bacillus cereus UW85 = assay: Minimal inhibitory concentration, B. cereus; type: cell-based; conditions: broth dilution, 37 °C 18 h
[10] = tested on: Pseudomonas aeruginosa PAO1; assay: Minimal inhibitory concentration, P. aeruginosa; type: cell-based; conditions: broth dilution, 37 °C 18 h
Outline: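 Broth microdilution with serial 1:1 dilutions of test compound in Mueller Hinton broth. Wells are inoculated with bacterial suspension at 5 × 10^6 CFU/ml, and ampicillin/clavulanic acid serves as the positive control. Plates incubate at 37 °C for 18 h. MIC is the lowest concentration with no visible growth.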

Candida albicans CS351 = assay: Minimal inhibitory concentration, C. albicans; type: cell-based; conditions: broth dilution, 37 °C 18 h
[11] = read-out: In vitro cytotoxicity IC50 HePG2, MTT, Mean ± SD, n = 3
[12] = read-out: In vitro cytotoxicity IC50 MCF-7, MTT, Mean ± SD, n = 3
[13] = Homo sapiens, HepG2, read-out: In vitro cytotoxicity IC50 HePG2
[14] = Homo sapiens, MCF7, read-out: In vitro cytotoxicity IC50 MCF-7

With “(E)-2-(2-(1-(benzofuran-2-yl)ethylidene)hydrazineyl)-4-(benzofuran-5-yl)thiazole [Compound 10]” the IC50 [1, 11] was 21.2 ± 1.8 µM, the IC50 ([2]; MTT, Mean ± SD, n = 3) was 34.2 ± 2.6 µM and the IC50 ([3]; MTT, Mean ± SD, n = 3) was 24.1 ± 2.1 µM. For the same molecule, the IC50 [4, 12] was 25.6 ± 2.2 µM.

In the case of `C/C(=N\N=C\c1cccc(Cl)c1)c1cc2ccccc2o1` [Compound 23, (E)-1-(1-(benzofuran-2-yl)ethylidene)-2-((E)-3-chlorobenzylidene)hydrazine], the IC50 [1, 13] is reported as 86.5 ± 4.3 µM, the IC50 ([2]; Homo sapiens) is reported as 91.8 ± 4.9 µM and the IC50 ([3]; Homo sapiens, HeLa) is reported as over 100 µM. The IC50 [4, 14] was over 100 µM.

`COc1ccc(/N=N/C(C=O)=C(/O)c2cc3ccccc3o2)cc1` [Compound 13, (E)-3-(benzofuran-2-yl)-3-hydroxy-2-((E)-(4-methoxyphenyl)diazenyl)acrylaldehyde] was tested, and the IC50 [5] was 83.5 µM.

In the case of `CCOC(=O)Cc1csc(N/N=C(\C)c2cc3ccccc3o2)n1` [Compound 9, Ethyl (E)-2-(2-(2-(1-(benzofuran-2-yl)ethylidene)hydrazineyl)thiazol-4-yl)acetate], the Cell cycle comment (MCF-7 cells [6]) is reported as “pre-G1 apoptosis and cell growth arrest at G2/M”, the “late apoptotic induction compared to control cells” value (MCF-7 cells [7]) is reported as 54 fold and the late apoptotic induction (MCF-7 cells [7]; control 0.15%) is reported as 8.1%. It also gave an IC50 [8] of 6.55 to 13.1 µM.

With “(E)-3-(benzofuran-2-yl)-3-hydroxy-2-((E)-(2-methylphenyl) diazenyl)acrylaldehyde [Compound 17]” the IC50 [1, 11] was 72.4 ± 3.5 µM, the IC50 ([2]; MTT, Mean ± SD, n = 3) was 77.6 ± 4.3 µM and the “Minimal inhibitory concentration S. aureus” value [9] was 8 µg/mL. The “Minimal inhibitory concentration B. cereus” value (Bacillus cereus UW85) was 256 µg/mL, the “Minimal inhibitory concentration P. aeruginosa” value [10] was 512 µg/mL and the “Minimal inhibitory concentration C. albicans” value (Candida albicans CS351) was 512 µg/mL. The IC50 ([3]; MTT, Mean ± SD, n = 3) was 75 ± 4.2 µM and the IC50 [4, 12] was 83.6 ± 4.3 µM.

`C/C(=N\Nc1nc(C)cs1)c1cc2ccccc2o1` [Compound 11, (E)-2-(2-(1-(benzofuran-2-yl)ethylidene)hydrazineyl)-4-methylthiazole] was tested, and the IC50 [8] was 4 to 8.99 µM.

`C/C(=N\N=C\c1ccc([N+](=O)[O-])cc1)c1cc2ccccc2o1` [Compound 22, (E)-1-(1-(benzofuran-2-yl)ethylidene)-2-((E)-4-nitrobenzylidene) hydrazine] showed an IC50 [1, 13] of 77.4 ± 3.9 µM, an IC50 ([2]; Homo sapiens) of over 100 µM and an IC50 ([3]; Homo sapiens, HeLa) of over 100 µM. For the same molecule, the IC50 [4, 14] was 88.5 ± 4.6 µM.

With `COc1cccc2c1C(=O)c1c(O)c3c(c(O)c1C2=O)C[C@@](O)(C(=O)CO)C[C@@H]3O[C@H]1C[C@H](N)[C@H](O)[C@H](C)O1` [DOX, doxorubicin, reference compound] the IC50 [8] was 4.17 to 8.87 µM.

In the case of `C/C(=N\Nc1nc(-c2ccccc2)cs1)c1cc2ccccc2o1` [Compound 8, (E)-2-(2-(1-(benzofuran-2-yl)ethylidene)hydrazinyl)-4-(4-phenyl)thiazole], the Cell cycle comment (MCF-7 cells [6]) is reported as “pre-G1 apoptosis and cell growth arrest at G2/M”, the “late apoptotic induction compared to control cells” value (MCF-7 cells [7]) is reported as 98 fold and the IC50 [8] is reported as 8.49 to 16.7 µM.

For “(E)-3-(benzofuran-2-yl)-3-hydroxy-2-((E)-(3-methylphenyl) diazenyl)acrylaldehyde [Compound 16]”, the IC50 [1, 11] was 52.3 ± 3.1 µM, the IC50 ([2]; MTT, Mean ± SD, n = 3) was 63.3 ± 3.9 µM and the “Minimal inhibitory concentration S. aureus” value [9] was 64 µg/mL. For the same molecule, the “Minimal inhibitory concentration B. cereus” value (Bacillus cereus UW85) was 128 µg/mL, the IC50 ([3]; MTT, Mean ± SD, n = 3) was 69.4 ± 4 µM and the IC50 [4, 12] was 66.2 ± 3.9 µM.
